# Sampled rows, rich in hits. Any-hit rate of the full collection: about 0.27%.
# Bfl-1 Bim block = inhibitors of Bim-Bfl-1 interaction, human; Q16548; Bead-based flow cytometry, Bim-Bfl-1 binding inhibition; inhibition, % at 10 µM; 190,000 compounds, 0.12% hits; AID 1008;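 also: 0% = wells without compound plus tracer and 100% = blocker peptide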
# Bcl-W Bim block = human Bim-Bcl-W interaction inhibition; 190,000 compounds, 0.02% hits; inhibition, % at 10 µM; Q92843; AID 952; bead-based flow cytometry, Bim peptide-Bcl-W binding;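 also: 0% = bound tracer without compound and 100% = peptide blocker; higher means less fluorescent Bim peptide bound to Bcl-W beads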
# Bcl-B Bim block = inhibitors of Bim-Bcl-B interaction, human | bead-based flow cytometry, Bim peptide-Bcl-B binding | 190,000 compounds, 0.073% hits | inhibition, % at 10 µM | Q9HD36;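 also: 0% = tracer peptide without compound and 100% = reference inhibitor peptide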
# Mdm2 ligase inh = blocks human Mdm2 ubiquitin ligase activity; Q00987; cell-based MDM2 ubiquitination luciferase reporter, 2 h; 0 = plate control, 100 = twice control, blank-subtracted; signal enhancement, % at 5 µM; 210,000 compounds, 0.11% hits; AID 1230;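 active = signal enhancement of 30% or more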;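 also: luminescence tracks abundance of the self-degrading MDM2-luciferase fusion protein; higher signal means inhibition of MDM2 E3 ligase activity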
# Target sequence (Q00987 whole entry, looked up, the tested form may be a part): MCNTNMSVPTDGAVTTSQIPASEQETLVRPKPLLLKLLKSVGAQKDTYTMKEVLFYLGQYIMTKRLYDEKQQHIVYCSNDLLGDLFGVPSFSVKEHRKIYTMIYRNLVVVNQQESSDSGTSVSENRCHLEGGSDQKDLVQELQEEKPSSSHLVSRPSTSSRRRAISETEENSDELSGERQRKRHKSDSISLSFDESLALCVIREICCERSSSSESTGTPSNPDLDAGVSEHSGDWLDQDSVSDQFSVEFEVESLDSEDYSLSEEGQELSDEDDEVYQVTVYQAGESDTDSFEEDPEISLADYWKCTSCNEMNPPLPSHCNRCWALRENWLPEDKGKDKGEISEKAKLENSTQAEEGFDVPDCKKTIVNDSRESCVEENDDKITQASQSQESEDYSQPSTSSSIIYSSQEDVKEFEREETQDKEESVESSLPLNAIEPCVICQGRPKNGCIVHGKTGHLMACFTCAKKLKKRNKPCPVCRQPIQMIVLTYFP
#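 Assay system: mammalian cells stably expressing self-ubiquitinating, self-degrading MDM2 E3–luciferase fusion. Quantity: 2000 cells in each well. Medium: DMEM culture medium. Compound dosing: single-point 5 µM. Timing: cell settling 4 h, compound treatment 2 h, both 37 °C. Technique: luciferase luminescence. Read-out basis: percent signal gain over controls, blank-subtracted. Benchmarks: plate controls and plate blanks.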
# Bcl-2 Bim block = disrupts Bim peptide binding to human Bcl-2; inhibition, % at 10 µM; AID 950; 190,000 compounds, 0.06% hits; P10415; Bead-based flow cytometry, Bim peptide-Bcl-2 binding; in the data active = inhibition above about 40%;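 also: 0% = no compound wells with probe peptide and 100% = reference peptide inhibitor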
# Bim-Bcl-XL = disrupts Bim peptide binding to human Bcl-XL. Q07817. bead flow cytometry, fluorescence. inhibition, % at 10 µM. 190,000 compounds, 0.04% hits
# * = called active by the depositor; · = no result given. Rule as the data show it, unless noted: active = inhibition above about 40%.
SMILES,Bfl-1 Bim block,Bcl-W Bim block,Bcl-B Bim block,Mdm2 ligase inh,Bcl-2 Bim block,Bim-Bcl-XL
COc1ccccc1NS(=O)(=O)c1cccc(C(=O)NCc2ccco2)c1,-3,-1,-3,-4,1,-2
COc1cccc(N2CCN(c3ncnc4c3[nH]c3ccc(F)cc34)CC2C)c1 (configuration not stated),0,2,1,-15,2,-3
O=C(Nc1ccccc1Br)C1CC(=O)N(c2ccc3c4c(cccc24)CC3)C1 (configuration not stated),-16,-2,-8,3,-9,-8
Cc1ccc(N=C2NC(=O)/C(=C/C=C/c3ccco3)S2)cc1,52*,15,0,-7,20,4
Cc1cc2nc(/C(C#N)=C/c3ccncc3)[nH]c2cc1C,38,47*,34,·,44*,39
Brc1ccc(-c2cnc(-c3cccs3)o2)cc1,4,1,-1,32*,4,1
COc1ccccc1-c1cc(C(F)(F)F)nc(S(=O)(=O)CCCC(=O)Nc2cccnc2Cl)n1,3,-1,0,43*,2,-1
N/C(=N\c1nc2ccccc2o1)NC(=O)c1ccccc1Br,·,·,·,-2,·,·
COc1ccc(NC(=O)CN2CCN(C(=S)NC3CCCC3)CC2)cc1,·,·,·,-1,·,·
CCOC(=O)c1sc(NC(=O)CSc2n[nH]c(-c3ccccc3)n2)c(C#N)c1C,28,6,-28,-2,-3,-2
CCn1c(=O)n(CC(=O)Nc2cc(OC)c(OC)c(OC)c2)c(=O)c2ccccc21,-8,1,-4,37*,-6,-3
CCC(C)NS(=O)(=O)c1ccc(F)c(C(=O)Nc2c(F)cc(F)cc2Br)c1 (configuration not stated),-2,-3,-3,-19,-3,-2
COc1cc(NC(=O)c2ccc(C(C)(C)C)cc2)c(OC)cc1NC(=O)CN1CCCCC1,-6,0,0,4,-2,0
Cc1ccc(C)c(NC(=O)C(Sc2cccc[n+]2[O-])c2ccccc2)c1 (configuration not stated),-4,-3,-8,7,-3,-2
CN(C)CCCN(C(=O)c1ccco1)c1nc2ccc(Cl)cc2s1,-5,0,-3,-7,-1,1
CC(C)Oc1ccc(C(=O)NC(=S)N2CCOCC2)cc1,9,0,-15,53*,1,-3
CC1Cc2ccccc2N1C(=O)COc1ccc2c(c1)OCO2 (configuration not stated),-5,1,-3,1,0,0
ClCc1ncc(-c2ccc(Cl)cc2)o1,-2,-6,-2,-16,-1,-2
O=C(O)c1cccc(NC2=C(Cl)C(=O)c3ccccc3C2=O)c1,60*,18,-48,-2,11,-5
COc1ccc(-c2cc(C(F)(F)F)nc(SCC(=O)NCc3ccco3)n2)cc1OC,10,0,-3,-20,-3,-3
CCN(CC)C(=O)CN1CCN(c2ncccn2)CC1,-9,-7,-7,53*,-7,2
FC(F)(F)c1nc(=S)c2ccccc2[nH]1,9,1,-4,-15,6,6
C=C1CCN(C(C(=O)OC)C(C)C)S(=O)(=O)c2ccccc21 (configuration not stated),·,·,·,33*,·,·
O=C(Nc1ccccc1)Nc1ccc2ncoc2c1,13,14,52*,-10,41*,59*
CN(C)c1nc(=NCc2ccco2)ss1,·,·,·,37*,·,·
SMILES,Bfl-1 Bim block,Bcl-W Bim block,Bcl-B Bim block,Mdm2 ligase inh,Bcl-2 Bim block,Bim-Bcl-XL
c1ccc(-n2ncc3cccnc32)cc1,·,·,·,0,·,·
Cc1oc(CN2CCOCC2)cc1C(=O)O,-5,0,-3,-8,0,-1
COc1ccc2c3c(cccc13)N(C)N=C2C,73*,70*,26,-16,40*,27
Cc1ccc(C(=O)N(CCCN(C)C)c2nc3ccc(Cl)cc3s2)cc1C,57*,4,79*,-5,82*,8
Cc1cccc(N=Cc2cc3c(cc2[N+](=O)[O-])OCO3)c1,2,0,-1,-5,0,0
Cc1nc(=S)c2ccccc2[nH]1,68*,11,85*,-8,87*,15
C=CCn1c(C)cc(-c2csc(N)n2)c1C,11,14,33,·,13,7
CCN(CC)Cc1cc(C(=O)O)c(C)o1,-7,-2,-8,32*,-1,-5
Clc1ccc2c(N/N=C/c3ccccc3Br)ccnc2c1,43*,16,33,-24,28,-4
Cn1cnc([N+](=O)[O-])c1N=C(N)N,·,·,·,-11,·,·
Cc1[nH]c2ccccc2c(=O)c1CN1CCCCC1,-8,0,-9,-10,-4,-4
NNC(=O)c1csc(-c2ncc(C(F)(F)F)cc2Cl)n1,·,·,·,-15,·,·
CCCn1c(C)cc(-c2csc(N)n2)c1C,30,25,46*,·,27,15
COC(=O)C(C(C)=O)C1=C/C(=N\S(=O)(=O)c2ccc(C)cc2)c2ccccc2C1=O (configuration not stated),-9,1,-6,18,-6,-6
Cc1ccc(NCC(=O)c2ccccc2)cc1Cl,9,0,5,-22,13,13
COC(=O)Cc1cc(=O)[nH]c(Nc2nc3ccccc3o2)n1,64*,13,-2,-9,-5,4
O=C(Nc1cc(S(=O)(=O)N2CCOCC2)ccc1N1CCCC1)c1ccc2c(c1)S(=O)(=O)c1ccccc1C2=O,27,-2,-41,·,0,-9
CC1=NN(c2cccc(C(=O)O)c2)C(=O)/C1=C\C=C/c1ccccc1,0,-1,0,31*,3,-2
O=S1(=O)C=C(Sc2nc3ccccc3s2)c2ccccc21,0,0,-7,52*,0,-5
CC(CCc1ccccc1)NC(=O)C1CCN(S(=O)(=O)N2CCCCC2)CC1 (configuration not stated),38,25,25,-19,28,41*
Cc1[nH]nc(SCC(=O)NCc2ccc(F)cc2)c1[N+](=O)[O-],36,30,24,·,30,42*
CCCCc1ccc(NC(=S)NCc2ccc(OC)cc2)cc1,17,-1,51*,-15,44*,-1
CSc1nc2c(c(=O)[nH]1)C(c1cccs1)C1=C(CCCC1=O)N2 (configuration not stated),-19,-2,-10,-2,-13,-9
CCC(=O)N(CC)C1=C(O)c2ccccc2C(=O)C1=O,52*,10,11,-35,7,5
CCSc1nc2ccccc2n1C(=O)/C=C\c1ccc(OC)c(OC)c1,0,2,2,43*,-1,-4
